Source: publication PMC7612593 (Nature, 2022)
Values belong to the compound of their own block, whether it stands above or below them.

Key:
α4β3δ GABAAR [1] = biological target: α4β3δ GABAAR (Homo sapiens, UniProt O14764+P28472+P48169); test: whole-cell patch clamp electrophysiology on the α4β3δ cell line; format: cell-based; settings: for receptors gated, % of total receptors gated by 10 mM GABA + 30 μM Etomidate: 10 mM each ligand, 2 s first pulse of two-pulse protocol, mean ± SD; for Hill coefficient: Hill plot of normalized peak amplitude against agonist concentration
α4β3 GABAAR = α4β3 GABAAR (Homo sapiens, UniProt P28472+P48169); test: whole-cell patch clamp electrophysiology on α4β3 cells; format: cell-based; settings: for enhancement of GABA current by histamine: 300 μM histamine with 100 nM GABA
In short: (§1)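 Cells on coverslips were induced with tetracycline (2 μg/ml, 28–32 h); β3δ cells were the β3 line transiently transfected with δ. Whole-cell clamp at –50 mV, 20–22 °C, pH 7.4 bath, KCl/Mg-ATP pipette. […] One-way ANOVA.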

β3δ GABAAR = biological target: T1, β3δ GABAAR (Homo sapiens, UniProt O14764+P28472); test: whole-cell patch clamp electrophysiology on β3δ cells; format: cell-based; settings: for enhancement of GABA current by histamine: 300 μM histamine with 100 nM GABA
T1 sequence (P28472 26-473): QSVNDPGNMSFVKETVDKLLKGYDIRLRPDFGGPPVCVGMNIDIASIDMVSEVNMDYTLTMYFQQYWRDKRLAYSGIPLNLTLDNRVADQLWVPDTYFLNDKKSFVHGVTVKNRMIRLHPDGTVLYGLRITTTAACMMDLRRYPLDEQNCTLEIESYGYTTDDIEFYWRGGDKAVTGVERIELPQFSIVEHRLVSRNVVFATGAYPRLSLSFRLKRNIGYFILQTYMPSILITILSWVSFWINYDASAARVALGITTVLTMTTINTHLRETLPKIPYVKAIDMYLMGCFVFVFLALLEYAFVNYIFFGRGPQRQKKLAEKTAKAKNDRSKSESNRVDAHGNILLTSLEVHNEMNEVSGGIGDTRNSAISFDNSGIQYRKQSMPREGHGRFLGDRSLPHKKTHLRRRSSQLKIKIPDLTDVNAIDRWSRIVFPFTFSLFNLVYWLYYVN
T1 sequence (O14764 17-452 limits assumed): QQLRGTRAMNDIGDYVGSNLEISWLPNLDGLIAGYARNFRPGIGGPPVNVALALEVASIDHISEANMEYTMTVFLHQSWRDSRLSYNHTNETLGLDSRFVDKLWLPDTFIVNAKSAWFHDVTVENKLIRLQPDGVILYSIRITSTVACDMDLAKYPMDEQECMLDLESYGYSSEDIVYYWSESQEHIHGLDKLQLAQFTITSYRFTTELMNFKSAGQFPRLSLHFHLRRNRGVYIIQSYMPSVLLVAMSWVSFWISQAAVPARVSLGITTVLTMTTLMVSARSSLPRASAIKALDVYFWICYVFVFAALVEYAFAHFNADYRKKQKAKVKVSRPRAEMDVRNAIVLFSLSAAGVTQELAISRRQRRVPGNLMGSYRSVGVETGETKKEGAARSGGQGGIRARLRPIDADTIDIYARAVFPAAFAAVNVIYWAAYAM
In short: as §1

β3 GABAAR = biological target: T2, β3 GABAAR (Homo sapiens, UniProt P28472); test: whole-cell patch clamp electrophysiology on β3 cells; format: cell-based; settings: for enhancement of GABA current by histamine: 300 μM histamine with 100 nM GABA
T2 sequence (P28472 26-473): T1 sequence (P28472 26-473)
In short: as §1

α1β3γ2 GABAAR = α1β3γ2 GABAAR (Homo sapiens, UniProt P14867+P18507+P28472); test: radioligand assay, competition with pre-bound [3H]Ro15-4513, α1β3γ2 cell line; format: binding; settings: membranes from α1β3γ2 cell line
α4β3γ2 GABAAR = α4β3γ2 GABAAR (Homo sapiens, UniProt P18507+P28472+P48169); test: radioligand assay, competition with pre-bound [3H]Ro15-4513, α4β3γ2 cell pool; format: binding; settings: membranes from α4β3γ2 cell pool
α4β3δ GABAAR [2] = settings: cited from earlier work

activation of currents by GABA (α4β3δ GABAAR [1]; 100 nM GABA): robustly activates currents | receptors gated, % of total receptors gated by 10 mM GABA + 30 μM Etomidate (α4β3δ GABAAR [1]): 15.0 ± 6.0% | time for deactivating current to reach 50% of its original value (α4β3δ GABAAR [1]; 200 ms pulse of 10 μM GABA in the absence of histamine): 2.7 ± 0.7 s | Hill coefficient (α4β3δ GABAAR [1]): 0.9 | activation of currents by GABA (α4β3 GABAAR; 100 nM GABA): barely | gating by GABA (β3δ GABAAR; 200 μM GABA, 8 s pulse): not gated | gating by GABA (β3 GABAAR; 200 μM GABA, 8 s pulse): not gated
Structure (SMILES): NCCCC(=O)O [GABA, γ-aminobutyric acid]

Structure (SMILES): CCOC(=O)c1ncn2c1CN(C)C(=O)c1cc(N=[N+]=[N-])ccc1-2 [Ro15-4513]
effect on GABA currents (α4β3δ GABAAR [1]; whole-cell electrophysiology recordings, α4β3δ cell line): little effect | binding of Ro15-4513 (α1β3γ2 GABAAR): binds | binding of Ro15-4513 (α4β3γ2 GABAAR): binds

Structure (SMILES): Oc1noc2c1CCNC2 [THIP, 4,5,6,7-tetrahydroisoxazolo[5,4-c]pyridin-3-ol]
potency and efficacy at α4β3δ relative to other receptors subtypes (α4β3δ GABAAR [2]): higher potency and supramaximal efficacy

fast and slow time constants of deactivation (α4β3δ GABAAR [1]; 10 μM GABA pulse in the presence of 100 μM histamine, P = 0.03): decreased significantly | fraction of receptors with slow deactivation (α4β3δ GABAAR [1]; 10 μM GABA pulse in the presence of 100 μM histamine, P = 0.04): increased | enhancement of GABA current by histamine (α4β3δ GABAAR [1]; 300 μM histamine with 100 nM GABA): robustly enhances | receptors gated, % of total receptors gated by 10 mM GABA + 30 μM Etomidate (α4β3δ GABAAR [1]): 50.2 ± 11.0% | time for deactivating current to reach 50% of its original value (α4β3δ GABAAR [1]; 200 ms pulse of 10 μM GABA in the presence of 100 μM histamine): 1.0 ± 0.4 s | decrease in peak current amplitude of the deactivating currents (α4β3δ GABAAR [1]; 200 ms pulse of 10 μM GABA, pre-application of 100 μM histamine, n = 4 cells): 74.5 ± 11.9% | Hill coefficient (α4β3δ GABAAR [1]): 1.1 | deactivation of currents following a brief pulse of 10 μM GABA (α4β3δ GABAAR [1]; continuous presence of 100 μM histamine): accelerated | efficacy of histamine relative to GABA (α4β3δ GABAAR [1]; whole-cell currents): 3 fold | enhancement of GABA current by histamine (α4β3 GABAAR): Only modest responses | enhancement of GABA current by histamine (α4β3 GABAAR; listed as Histamine): only modestly | enhancement of GABA current by histamine (β3δ GABAAR): Only modest responses | enhancement of GABA current by histamine (β3δ GABAAR; listed as Histamine): only modestly | enhancement of GABA current by histamine (β3 GABAAR): Only modest responses | enhancement of GABA current by histamine (β3 GABAAR; listed as Histamine): only modestly
Structure (SMILES): NCCc1c[nH]cn1 [histamine]
